The RNAGym collection of RNA variant scans (doi:10.1126/science.aae0568)
Fewer inactive variants are shown than the library holds.

B1: tRNA (parent)
chain: GUUCCGUUGGCGUAAUGGUAACGCGUCUCCCUCCUAAGGAGAAGACUGCGGGUUCGAGUCCCGUACGGAACG

Variants of: B1
Experiment: yeast fitness relative to wild type (ratio to wild type); higher = fitter; tRNA-Arg(CCU), competitive growth, 37 C, YPD
How it was run: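 Variants of the tRNA-Arg(CCU) gene, chemically synthesised with a 3% per-site mutation rate at 69 sites, were placed at the native genomic locus in Saccharomyces cerevisiae. The pooled strains were competed in YPD at 37°C for 24 hours in six parallel replicates. Gene amplicons from the start population and from each end population were read by 100-nucleotide paired-end sequencing. Darwinian fitness relative to wild type came from changes in genotype frequencies; genotypes needed ≥ 100 starting reads, and estimates < 0.5 were set to 0.5.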

For C5U C22A C29U G51C, which yeast fitness is on record?
The yeast fitness was no more than 0.5.

With C5U C22G C29A C61A as the variant, how does the yeast fitness read?
The yeast fitness was no more than 0.5.

Which yeast fitness does the source give for C5U C22G C29A A45U A70C here?
Its yeast fitness is no more than 0.5.

With C5U A14U U16A as the variant, how does the yeast fitness read?
The yeast fitness was no more than 0.5.

Which yeast fitness does the source give for C5U C22G C24A here?
Its yeast fitness is no more than 0.5.

For C5G U19A A45C, which yeast fitness is on record?
The yeast fitness was 0.779.

With C5U C22U A57U as the variant, how does the yeast fitness read?
The yeast fitness was 0.574.

For C5U C22A A45C, which yeast fitness is on record?
Its yeast fitness is 0.564.

With C5U A37G A40C U47A as the variant, how does the yeast fitness read?
The yeast fitness was no more than 0.5.

With C5U C11A A14G A42G C49U U64A as the variant, how does the yeast fitness read?
The yeast fitness was no more than 0.5.

Which yeast fitness does the source give for C5U C22U C34U G41A A45G here?
The yeast fitness was no more than 0.5.

For C5U C22G U26G A42C, which yeast fitness is on record?
The yeast fitness was no more than 0.5.

Which yeast fitness does the source give for C5G U35A here?
The yeast fitness was 0.615.

With C5U C22U C30G A57U C66U A70U as the variant, how does the yeast fitness read?
Its yeast fitness is no more than 0.5.

Which yeast fitness does the source give for C5G U53C A65C here?
Its yeast fitness is no more than 0.5.

For C5G U26G C34G A40C C46U C49G, which yeast fitness is on record?
Its yeast fitness is 0.558.

Which yeast fitness does the source give for C5U A42G G56C here?
Its yeast fitness is no more than 0.5.

Which yeast fitness does the source give for C5U C11A G50C C66U here?
Its yeast fitness is no more than 0.5.

For C5U C22G C24A A57C, which yeast fitness is on record?
The yeast fitness was no more than 0.5.

With C5U A14C G63A as the variant, how does the yeast fitness read?
Its yeast fitness is no more than 0.5.

Which yeast fitness does the source give for C5G U26C A42G A57G C61U here?
Its yeast fitness is no more than 0.5.

For C5G U16A C31G C66G, which yeast fitness is on record?
The yeast fitness was no more than 0.5.

For C5U A42C C60G, which yeast fitness is on record?
Its yeast fitness is no more than 0.5.

With C5U C22A C33G C55U as the variant, how does the yeast fitness read?
The yeast fitness was no more than 0.5.

For C5U C11U A57U, which yeast fitness is on record?
The yeast fitness was 0.544.

With C5U C11U A36U C62A as the variant, how does the yeast fitness read?
Its yeast fitness is no more than 0.5.

With C5U A15U C31U A43U C49U as the variant, how does the yeast fitness read?
Its yeast fitness is no more than 0.5.

With C5G U16C G39C A57U as the variant, how does the yeast fitness read?
Its yeast fitness is no more than 0.5.

For C5U C27A A42U, which yeast fitness is on record?
Its yeast fitness is 0.642.

For C5U C11G C22G C46G, which yeast fitness is on record?
Its yeast fitness is no more than 0.5.

For C5G U26G G38C G51C, which yeast fitness is on record?
The yeast fitness was no more than 0.5.

With C5U C27G C34G as the variant, how does the yeast fitness read?
Its yeast fitness is no more than 0.5.

Which yeast fitness does the source give for C5G U32G here?
Its yeast fitness is 0.776.

For C5G U32A, which yeast fitness is on record?
Its yeast fitness is 0.678.

Which yeast fitness does the source give for C5U C11U A36U C49G here?
Its yeast fitness is no more than 0.5.

Which yeast fitness does the source give for C5U C11A A21G G23C U64A here?
The yeast fitness was no more than 0.5.

With C5U C24A C55A A65G as the variant, how does the yeast fitness read?
The yeast fitness was no more than 0.5.

Which yeast fitness does the source give for C5U A20C U53A here?
Its yeast fitness is 0.544.

Which yeast fitness does the source give for C5U C11G C33G here?
The yeast fitness was no more than 0.5.

Which yeast fitness does the source give for C5U C11G G51A here?
The yeast fitness was no more than 0.5.

Which yeast fitness does the source give for C5U A14U A21G A65C here?
The yeast fitness was no more than 0.5.

With C5U C22U C27U A42G C55A C60A as the variant, how does the yeast fitness read?
The yeast fitness was no more than 0.5.

For C5U A15U U54A C55U C66A, which yeast fitness is on record?
Its yeast fitness is no more than 0.5.

For C5U C11U C60U A69U, which yeast fitness is on record?
Its yeast fitness is 0.538.

With C5U C11U A65U C66G as the variant, how does the yeast fitness read?
The yeast fitness was no more than 0.5.

For C5U A65C G68A, which yeast fitness is on record?
The yeast fitness was 0.681.

For C5U A14G C33G A40G, which yeast fitness is on record?
Its yeast fitness is no more than 0.5.

Which yeast fitness does the source give for C5G U53G A65G here?
Its yeast fitness is no more than 0.5.

With C5U A14C as the variant, how does the yeast fitness read?
Its yeast fitness is 0.593.

With C5U C11A U26A C29U C30A C31U C60U C61U as the variant, how does the yeast fitness read?
Its yeast fitness is no more than 0.5.

For C5U A14U G17C C33U G52C G63A, which yeast fitness is on record?
Its yeast fitness is no more than 0.5.

For C5U A15G A42G G58C G68A, which yeast fitness is on record?
The yeast fitness was no more than 0.5.

Which yeast fitness does the source give for C5U C11G A15U U32A U35G here?
Its yeast fitness is 0.562.

For C5U A40U A42G A57C, which yeast fitness is on record?
Its yeast fitness is no more than 0.5.

For C5U A21U G68A, which yeast fitness is on record?
Its yeast fitness is no more than 0.5.

With C5U A37U A42U A69U as the variant, how does the yeast fitness read?
Its yeast fitness is no more than 0.5.

With C5U A37C C60U G67A as the variant, how does the yeast fitness read?
The yeast fitness was 0.558.

For C5U A45C A70U, which yeast fitness is on record?
The yeast fitness was 0.813.

Which yeast fitness does the source give for C5U A45C A70G here?
The yeast fitness was 0.76.

Which yeast fitness does the source give for C5U A20C A40C C61U G68C here?
Its yeast fitness is no more than 0.5.

Which yeast fitness does the source give for C5U C24U A69C here?
Its yeast fitness is 0.777.

For C5U A20U U28G U32G C34G, which yeast fitness is on record?
The yeast fitness was no more than 0.5.

With C5G U16A C29U A40U G52A A65C as the variant, how does the yeast fitness read?
Its yeast fitness is no more than 0.5.

With C5U C22A G25A C66U as the variant, how does the yeast fitness read?
Its yeast fitness is no more than 0.5.

For C5U C11U G25A A37G C60G, which yeast fitness is on record?
Its yeast fitness is no more than 0.5.

Which yeast fitness does the source give for C5U A37G A43C G63C here?
Its yeast fitness is no more than 0.5.

With C5G U64G C66U as the variant, how does the yeast fitness read?
The yeast fitness was 0.593.

With C5G U26A A36C C61G A69G as the variant, how does the yeast fitness read?
Its yeast fitness is no more than 0.5.

Which yeast fitness does the source give for C5U A65U here?
Its yeast fitness is 0.999.

For C5U A65C, which yeast fitness is on record?
The yeast fitness was 0.922.

With C5G U26C C55G U59A U64G as the variant, how does the yeast fitness read?
The yeast fitness was no more than 0.5.

For C5U C11A C24G C27G A36U G38C C60G C66A, which yeast fitness is on record?
Its yeast fitness is 0.522.

Which yeast fitness does the source give for C5U C22U U35A A37U G67A here?
The yeast fitness was no more than 0.5.

Which yeast fitness does the source give for C5G U19C U32C here?
Its yeast fitness is 0.766.

With C5U C22U U26A C55G as the variant, how does the yeast fitness read?
The yeast fitness was no more than 0.5.

With C5U A21G G39C as the variant, how does the yeast fitness read?
The yeast fitness was 0.515.

For C5U A15G A20G C27G C33U G63A, which yeast fitness is on record?
Its yeast fitness is no more than 0.5.

With C5U A14U C30U G39C as the variant, how does the yeast fitness read?
The yeast fitness was no more than 0.5.

For C5G U16A C33A A43C, which yeast fitness is on record?
Its yeast fitness is no more than 0.5.

For C5U C27G G38A A69C, which yeast fitness is on record?
The yeast fitness was no more than 0.5.

Which yeast fitness does the source give for C5U A15U G63A A70U here?
Its yeast fitness is 0.807.

With C5U A14C C29U C46A as the variant, how does the yeast fitness read?
Its yeast fitness is no more than 0.5.

Which yeast fitness does the source give for C5U A43C C49U G50A here?
Its yeast fitness is no more than 0.5.
